Laboratory results as given in ChEMBL document CHEMBL4354863, “Discovery of Novel Allosteric Inhibitors of Deoxyhypusine Synthase” (J Med Chem, 2020).

These compounds were tested against T1, Deoxyhypusine synthase (Homo sapiens, UniProt P49366) (assay: (§1) Inhibition of human N-terminal His6-tagged TEV protease site linked DHPS expressed in Escherichia coli BL21 (DE3) assessed as reduction in radiolabelled amino-butylidene incorporation in eIF5A using [3H]Spermidine trichloride as substrate after 90 to 120 mins in presence of eIF5A and 14 uM NAD+ by Topcount scintillation counting method).
T1 sequence (P49366 whole entry): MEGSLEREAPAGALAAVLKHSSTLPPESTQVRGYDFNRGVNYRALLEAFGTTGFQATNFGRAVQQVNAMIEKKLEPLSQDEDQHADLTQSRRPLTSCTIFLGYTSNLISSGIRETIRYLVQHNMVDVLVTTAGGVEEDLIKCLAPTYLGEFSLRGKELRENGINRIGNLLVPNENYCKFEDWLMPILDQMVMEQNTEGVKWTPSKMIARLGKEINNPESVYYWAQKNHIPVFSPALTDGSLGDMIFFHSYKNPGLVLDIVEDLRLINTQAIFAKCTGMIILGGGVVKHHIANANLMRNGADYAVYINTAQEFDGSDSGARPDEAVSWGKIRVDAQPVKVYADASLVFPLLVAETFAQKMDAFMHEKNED
In short: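 Reaction run 120 min at room temperature, quenched with GC-7, and bound to streptavidin plates for 90–120 min. Plates washed and scintillation-counted. IC50 with 95% CI from nonlinear regression of percent inhibition.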
With `CC(C)(C)c1ccc(C(=O)Nc2cccc3cn[nH]c23)cc1` the IC50 was greater than 100 µM.
`N=C(N)NCCCCCCCN` was tested, and the IC50 was 0.14 µM.
`O=C(Nc1cccc2[nH]ccc12)c1cc2cccc(Br)c2s1` gave an IC50 greater than 100 µM.
With `O=C(Nc1cccc2[nH]ccc12)c1cc2ccc(Br)cc2s1` the IC50 was 0.062 µM.
In the case of `NC(=O)c1ccc2cc(C(=O)Nc3cccc4[nH]ccc34)sc2c1`, the IC50 is reported as 11 µM.
Compound `O=C(Nc1cccc2[nH]ccc12)c1ccc2ccccc2c1` has an IC50 greater than 100 µM.
In the case of `O=C(Nc1cccc2[nH]ccc12)c1cc2ccc(Cl)cc2s1`, the IC50 is reported as 0.12 µM.
Work on `CC(C)(C)c1ccc(C(=O)Nc2cccc3[nH]ccc23)cc1` yielded an IC50 of 0.84 µM.
`CC(C)(C)c1ccc(C(=O)Nc2cccc3c2CCN3)cc1` showed an IC50 greater than 100 µM.
`CC(C)(C)c1ccc(NC(=O)Nc2cccc3[nH]ccc23)cc1` showed an IC50 greater than 100 µM.
Work on `O=C(Nc1cccc2[nH]ccc12)c1cc2ccccc2o1` yielded an IC50 greater than 100 µM.
`N#Cc1ccc2cc(C(=O)Nc3cccc4[nH]ccc34)sc2c1` gave an IC50 of 0.43 µM.
For `CC(C)(C)c1ccc2cc(C(=O)Nc3cccc4[nH]ccc34)sc2c1`, the IC50 was 5.4 µM.
`CC(C)(C)c1ccc(C(=O)Nc2cccc3[nH]ncc23)cc1` showed an IC50 of 22 µM.
In the case of `O=C(Nc1cccc2[nH]ccc12)c1ccccc1`, the IC50 is reported as greater than 100 µM.
`O=C(Nc1cccc2[nH]ccc12)c1cc2ccccc2s1` was tested, and the IC50 was 2.3 µM.
Compound `CC(C)(C)c1ccc(NC(=O)c2cccc3[nH]ccc23)cc1` has an IC50 of 99 µM.
With `CC(C)(C)c1ccc(C(=O)Nc2cccc3c2CC(=O)N3)cc1` the IC50 was 42 µM.
With `O=C(Nc1cccc2[nH]ccc12)c1cc2cc(Br)ccc2s1` the IC50 was greater than 100 µM.
`O=C(Nc1cccc2[nH]ccc12)c1cc2ccc(I)cc2s1` showed an IC50 of 0.092 µM.
`CC(C)(C)c1ccc(S(=O)(=O)Nc2cccc3[nH]ccc23)cc1` gave an IC50 greater than 100 µM.

These compounds were tested against T1, Deoxyhypusine synthase (assay: as §1, with “Competitive inhibition” for “Inhibition”, “using 2 uM of” for “using”, “250” for “14”).
In short: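 Human DHPS (His-tagged, tag removed with TEV, purified by Ni-affinity and size exclusion), 24 nM, with 1 µM eIF5A, 2 µM [³H]-spermidine (38.5 Ci/mmol) and 250 µM NAD⁺ (×18 Km). Reaction run 120 min at room temperature, stopped with GC-7, and captured on streptavidin plates for 90–120 min. Plates washed with PBS and counted by scintillation. IC50 from nonlinear regression of percent inhibition.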
`N=C(N)NCCCCCCCN` showed an IC50 of 0.5 µM.
`O=C(Nc1cccc2[nH]ccc12)c1cc2ccc(Br)cc2s1` showed an IC50 of 56 µM.
In the case of `CC(C)(C)c1ccc(C(=O)Nc2cccc3[nH]ccc23)cc1`, the IC50 is reported as 38 µM.

These compounds were tested against T1, Deoxyhypusine synthase (assay: as §1, with “Competitive inhibition” for “Inhibition”, “using 100 uM of” for “using”).
In short: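 Human DHPS expressed in E. coli, Ni-affinity purified, His-tag removed by TEV protease, then size-exclusion purified; 24 nM enzyme. Run with 1 µM eIF5A, 14 µM NAD+, 100 µM [3H]-spermidine (high-spermidine condition), 1 mM DTT, 50 mM Tris-HCl pH 8.0, 120 min at room temperature. Stopped with GC-7, captured on streptavidin plates, PBS-washed, scintillation counted. IC50 from nonlinear regression, 95% CI.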
With `O=C(Nc1cccc2[nH]ccc12)c1cc2ccc(Br)cc2s1` the IC50 was 6.9 µM.
